A selection: hits, their analogues and other compounds. The true share with any hit is near 2.4%.
Scp-1 inhibitor = blocks human Scp-1 phosphatase activity | AID 493091 | Recombinant Scp1, phosphopeptide, malachite green phosphate absorbance | hit rate 0.88% among 340,000 | inhibition, % at 20 µM;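 active = inhibition above about 50% at 20 µM, limit read from the data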
Target sequence (Q9GZU7 76-261 limits assumed): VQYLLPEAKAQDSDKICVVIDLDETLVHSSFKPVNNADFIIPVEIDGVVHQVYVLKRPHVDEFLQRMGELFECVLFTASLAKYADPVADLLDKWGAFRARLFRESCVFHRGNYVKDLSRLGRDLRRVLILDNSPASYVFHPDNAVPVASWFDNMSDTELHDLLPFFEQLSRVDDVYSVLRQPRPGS
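Material – SCP-1 phosphatase catalytic domain, residues 76-261 · Buffer or medium – Acidic Tris acetate buffer with magnesium and detergent · Also added – Phospho 17-mer peptide substrate · Compound – single 20 µM dose, 1% DMSO · Times – 45 min room-temperature reaction, 5 min colour, 30 min stabiliser · Technique – Phosphate-binding colour reagent, absorbance read at 630 nm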
SUMO1 PPI mod = SUMO1-SIM interaction modulation; P63165; SUMO1 binding to a labelled peptide, TR-FRET, 1 h; inhibition, % at 20 µM; hit rate 0.33% among 360,000; in the data active = inhibition above about 37%
Target sequence (P63165 whole entry, looked up): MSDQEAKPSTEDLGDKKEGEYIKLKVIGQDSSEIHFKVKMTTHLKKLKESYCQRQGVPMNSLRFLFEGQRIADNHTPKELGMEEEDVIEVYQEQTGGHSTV
DNMT1 inh = blocks human DNA methyltransferase DNMT1 | inhibition (reported as % activation of signal), % at 10 µM | DNMT1 molecular beacon, Hinp1I cleavage, fluorescence | hit rate 0.83% among 360,000 | P26358 | AID 588458; in the data active = inhibition above about 50%
LMPTP block = blocks human LMPTP phosphatase. recombinant LMPTP-A, OMFP fluorogenic substrate, fluorescence intensity. inhibition, % at 20 µM. hit rate 0.22% among 360,000. AID 651560;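 active = compounds that cut the enzyme signal by at least half of the control window in the single-dose screen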
Target sequence (P24666 whole entry, looked up): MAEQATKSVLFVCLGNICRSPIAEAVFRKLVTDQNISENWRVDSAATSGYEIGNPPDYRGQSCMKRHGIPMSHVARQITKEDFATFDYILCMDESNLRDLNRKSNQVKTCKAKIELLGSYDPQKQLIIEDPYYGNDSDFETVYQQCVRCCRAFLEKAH
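material = LMPTP-A | quantity = 0.625 nM enzyme | reagent = OMFP substrate, 400 µM final | buffer or medium = Bis-Tris pH 6.0, DTT, detergent | detection = endpoint fluorescence intensity from OMFP dephosphorylation | dosing = single 20 µM dose | read-out basis = % inhibition relative to no-enzyme and uninhibited control wells | control set = no-enzyme and uninhibited controls | timing = 50 min at room temperature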
NadD block = blocks S. aureus nicotinate mononucleotide adenylyltransferase | purified NadD enzyme, colorimetric absorbance read-out | inhibition, % at 20 µM | hit rate 0.78% among 360,000; in the data active = inhibition above about 26%
STEP inh = blocks human striatal-enriched tyrosine phosphatase | hit rate 0.25% among 360,000 | recombinant STEP, OMFP fluorogenic substrate, fluorescence | inhibition, % at 20 µM | P54829;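 active = inhibition at 20 µM, scaled per plate between control wells, above about 37%, limit read from the data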
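Test system: STEP tyrosine phosphatase / Reagent: OMFP at 25 µM / Doses: 20 µM, 1% DMSO / Read-out: percent inhibition scaled to no-enzyme and uninhibited-enzyme controls, plate-pattern corrected / Detection: FITC-channel fluorescence of OMFP product / Medium: Bis-Tris buffer pH 6.0, 2.5 mM DTT, 0.005% Tween 20 / Schedule: 20 min at room temperature, dark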
Scp1 confirm = Scp-1 (human) inhibition, single-dose confirmed | shares compounds with Scp-1 inhibitor | recombinant SCP-1 catalytic domain, phosphate release, malachite green absorbance | inhibition, % at 20 µM | hit rate 61% among 2,500 | AID 540281
Scp-1 MG ctr = interferes with malachite green readout, flagging false Scp-1 hits. shares compounds with Scp-1 inhibitor. Colorimetric interference counterscreen, malachite green absorbance 630 nm. apparent inhibition (interference), % at 20 µM. 2,500 tested, under 10 active. AID 540313;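 note: compounds added after enzyme reaction finished so only phosphate colour detection is probed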
Scp-1 Tm shift = validation of human Scp-1 inhibitors by thermal shift binding | shares compounds with Scp-1 inhibitor | Recombinant SCP1, Sypro Orange thermal shift Tm | thermal shift relative to vanadate control, % at 40 µM | hit rate 25% among 1,500;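 active = substances whose mean melting-temperature shift, as a percentage of the reference inhibitor's shift, reaches about 5.3%, limit read from the data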
Beacon interf DR = shows spectral interference in the DNMT1 beacon assay | 200 tested, under 10 active | AID 602382 | shares compounds with DNMT1 inh | IC50, µM | molecular beacon fluorescence, spectral interference counter-screen; call rule not given here
DNMT1 inh conf = confirmation of human DNMT1 inhibitors; shares compounds with DNMT1 inh; DNMT1 molecular beacon HinP1I cleavage, fluorescence; inhibition, % at 10 µM; hit rate 8% among 2,300; AID 602385;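 active = average inhibition of at least 30% in the single-concentration confirmation test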
DNMT1 interf = shows spectral interference in the DNMT1 beacon assay | shares compounds with DNMT1 inh | DNMT1 molecular beacon spectral interference counterscreen, fluorescence 485/520 | activation (fluorescence interference), % at 10 µM | hit rate 1% among 2,300 | AID 602387;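 active = activation of at least 30% at 10 µM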;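 note: DNMT1 catalytic domain with a HinP1I cleavage step and a FAM/dabcyl DNA beacon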
A number is an active result; – = inactive; · = no result given.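 Rule for the calls, unless noted: active = inhibition of at least 30% at 20 µM; inactive = the rest.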

SMILES | Scp-1 inhibitor | SUMO1 PPI mod | DNMT1 inh | LMPTP block | NadD block | STEP inh | Scp1 confirm | Scp-1 MG ctr | Scp-1 Tm shift | DNMT1 inh conf | DNMT1 interf | others
O=C1NN(c2ccccc2)C(=O)/C1=C/c1ccc(-c2ccc(C(=O)O)cc2)o1 | 77 | – | 78 | – | – | – | 58 | – | 15 | – | – | Beacon interf DR=–
O=C(O)c1cccc(-n2cccc2/C=C2\SC(=O)N(Cc3ccccc3F)C2=O)c1 | 92.8 | – | 90.9 | – | – | – | 80.8 | – | – | – | –
COc1cccc(C(=O)Nc2ccc3c(c2)C(=O)c2ccccc2C3=O)c1 | 74.6 | – | 73.6 | – | – | 59.6 | 64.2 | – | 5.4 | – | –
Cc1cc(C=O)c(C)n1-c1cc(C(=O)O)cc(C(=O)O)c1 | 54.6 | – | 89.1 | – | – | – | 51.6 | – | – | – | –
CC(=O)Nc1cc(=O)c2cccnc2[nH]1 | 81.5 | – | 63.2 | 64.2 | – | – | 61.1 | – | – | – | –
O=C(NNC(=O)c1cc2cc3ccccc3nc2s1)c1cccc(C(F)(F)F)c1 | 75.1 | – | 50.8 | – | – | – | 71.2 | – | – | – | –
COc1ccc(C(=O)NCC(=O)Nc2ccc(-c3ccccc3)cc2)cc1 | 94.9 | – | 53.0 | – | – | – | 84.0 | – | – | – | –
CCC(=O)Nc1cc(C(=O)O)ccc1S(=O)(=O)c1ccc(C)cc1 | 66.9 | – | 63.4 | – | – | – | 56.5 | – | – | – | –
OC(c1ccccc1)c1ncc(-c2cccc(F)c2)[nH]1 (stereo unspecified) | · | – | – | – | – | – | · | · | · | · | ·
Cc1ccc(C)c(Cn2c(C)nc3c(sc(=S)n3-c3ccccc3)c2=O)c1 | – | – | – | – | – | – | · | · | · | · | ·
Cc1ccccc1C(=O)Nc1ccc(N2CCCC2)cc1 | – | – | – | – | – | – | · | · | · | · | ·
CC[n+]1ccccc1/C=C/Nc1ccccc1 | – | – | – | – | – | – | · | · | · | · | ·
Cc1nc(N2CCCCC2)c2sc(=S)n(C)c2n1 | – | – | – | – | – | – | · | · | · | · | ·
COc1ccc(CCNC(=O)c2cc3c(=O)n4ccccc4nc3n(Cc3ccco3)c2=N)cc1OC | – | – | – | – | – | – | · | · | · | · | ·
COC(=O)C1=COC(OC2OC(CO)C(O)C(O)C2O)C2C1C=CC2(O)CO (stereo unspecified) | 58.2 | – | 89.8 | – | – | – | 34.2 | – | – | – | –
O=C(COC(=O)c1ccc([N+](=O)[O-])s1)Nc1ccccc1 | – | – | – | – | – | – | · | · | · | · | ·
CC(C)c1ccc(NC(=O)CSc2n[nH]c(=O)n2-c2ccc3c(c2)OCCO3)cc1 | – | – | – | – | – | – | · | · | · | · | ·
CC1=NOC(=O)/C1=C\c1ccc(-c2ccc(Cl)c(C(=O)O)c2)o1 | 67 | – | 82 | – | – | – | 58 | – | – | – | –
COc1ccc(-c2cc3cccc(OC)c3oc2=O)cc1 | – | – | – | – | – | – | · | · | · | · | ·
CCc1nnc(NS(=O)(=O)c2ccc(N=Cc3c(C)[nH]n(-c4cccc(Cl)c4)c3=O)cc2)s1 | – | – | – | – | – | – | · | · | · | · | ·
COc1ccc(S(=O)(=O)/N=C2\C=C(Nc3ccc(O)cc3)C(=O)c3ccccc32)cc1 | – | – | – | – | – | – | · | · | · | · | ·
COc1cc(NS(=O)(=O)c2ccc(OC)c(C)c2C)c(OC)cc1Cl | – | – | – | – | – | – | · | · | · | · | ·
